Results reported in ChEMBL document CHEMBL3871272, “Systemic optimization and structural evaluation of quinoline derivatives as transthyretin amyloidogenesis inhibitors” (Eur J Med Chem, 2016).
Each block holds one compound with its values, some of them ahead of it. Calls of active or inactive are those of the source. The rule behind the calls is not given here.

What was measured:
Transthyretin [1] = target: T1, Transthyretin (Homo sapiens, UniProt P02766); experiment: Inhibition of wild type TTR (unknown origin) assessed as inhibition of acid-mediated amyloidogenesis by measuring fibril formation at 7.2 uM preincubated with enzyme followed by amyloidogenesis stimulation by adjusting pH to 4.4 measured after 72 hrs relative to control; design: scale not given: the % may be the effect or the level left
How it was run: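 WT-TTR (3.6 µM, physiological level) was preincubated with inhibitor at 7.2 or 3.6 µM. The pH was then adjusted to 4.4 to trigger fibril formation, 37 °C, 72 h. Fibrils were expressed relative to untreated WT-TTR set at 100%.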

[2] = Plasma clearance in Sprague-Dawley rat at 2 mg/kg, iv administered as single dose by HPLC/MS/MS method; format: ADME, organism-based
How it was run: (§1)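 Male SD rats, fasted overnight, four animals, single tail-vein IV dose of 2 mg/kg. Dosing solution 1 mg/mL in 10% DMSO, 40% PEG400, 50% saline. Plasma concentrations were measured over time. Parameters were calculated per animal and averaged.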

[3] = Tmax in Sprague-Dawley rat at 2 mg/kg, iv administered as single dose by HPLC/MS/MS method; format: ADME, organism-based; conditions: in vivo; how it was run: as §1
[4] = Terminal half life in Sprague-Dawley rat at 2 mg/kg, iv administered as single dose by HPLC/MS/MS method; format: ADME, organism-based; conditions: in vivo, read-out: beta t1/2 (converted); how it was run: as §1
[5] = Cmax in Sprague-Dawley rat at 5 mg/kg, po administered as single dose via oral gavage by HPLC/MS/MS method; format: ADME, organism-based; conditions: in vivo
How it was run: (§2)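 Five overnight-fasted male SD rats received a single 5 mg/kg dose by gavage needle. Dosing solution 2.5 mg/mL in 10% DMSO, 40% PEG400, 50% saline. Plasma concentration-time profiles were obtained, and parameters were calculated for each animal and then averaged.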

Transthyretin [6] = target: T1, Transthyretin; experiment: Inhibition of wild type TTR (unknown origin) assessed as inhibition of acid-mediated amyloidogenesis by measuring fibril formation at 3.6 uM preincubated with enzyme followed by amyloidogenesis stimulation by adjusting pH to 4.4 measured after 72 hrs relative to control; design: scale not given: the % may be the effect or the level left
How it was run: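 WT-TTR (3.6 μM, physiological concentration) preincubated with inhibitor (3.6 or 7.2 μM), then fibril formation triggered by adjusting pH to 4.4; incubated 37 °C, 72 h. Fibril formation expressed as percent of untreated WT-TTR (100%).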

[7] = Tmax in Sprague-Dawley rat at 5 mg/kg, po administered as single dose via oral gavage by HPLC/MS/MS method; format: ADME, organism-based; conditions: in vivo; how it was run: as §2
Transthyretin [8] = target: T1, Transthyretin; experiment: Inhibition of wild type TTR (unknown origin) assessed as inhibition of acid-mediated amyloidogenesis by measuring fibril formation preincubated with enzyme followed by amyloidogenesis stimulation by adjusting pH to 4.4 measured after 72 hrs relative to control
[9] = AUC (0 to infinity) in Sprague-Dawley rat at 2 mg/kg, iv administered as single dose by HPLC/MS/MS method; format: ADME, organism-based; design: dose 2 mg/kg, time infinity, route intravenous; conditions: in vivo
How it was run: (§3)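 Male Sprague-Dawley rats, fasted overnight, 4 animals. Single 2 mg/kg IV dose via tail vein, given as a 1 mg/mL solution in 10% DMSO, 40% PEG400 and 50% saline. Plasma was processed by vigorous mixing and centrifugation at 12,000 g for 10 min, with an internal standard added, then analysed by RP-HPLC. Parameters were calculated for each animal and averaged.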

[10] = Oral bioavailability in Sprague-Dawley rat at 5 mg/kg administered as single dose by HPLC/MS/MS method; format: ADME, organism-based; conditions: in vivo
How it was run: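 Bioavailability was taken from dose-normalized AUC0-∞ after oral (5 mg/kg, gavage, n=5) versus IV (2 mg/kg, tail vein, n=4) dosing in fasted male SD rats. Vehicle: 10% DMSO, 40% PEG400, 50% saline.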

[11] = AUC (0 to t) in Sprague-Dawley rat at 2 mg/kg, iv administered as single dose by HPLC/MS/MS method; format: ADME, organism-based; conditions: in vivo; how it was run: as §3
[12] = Cmax in Sprague-Dawley rat at 2 mg/kg, iv administered as single dose by HPLC/MS/MS method; format: ADME, organism-based; design: dose 2 mg/kg, route intravenous; conditions: in vivo; how it was run: as §1
[13] = Volume of distribution at steady state distribution in Sprague-Dawley rat at 2 mg/kg, iv administered as single dose by HPLC/MS/MS method; format: ADME, organism-based; conditions: in vivo, read-out: Vdss; how it was run: as §1
[14] = AUC (0 to infinity) in Sprague-Dawley rat at 5 mg/kg, po administered as single dose via oral gavage by HPLC/MS/MS method; format: ADME, organism-based; conditions: in vivo
How it was run: as §3, with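 “overnight, 5” for “overnight, 4”, “Single 5” for “Single 2”, “mg/kg oral” for “mg/kg IV”, “dose by gavage needle,” for “dose via tail vein,”, “a 2.5” for “a 1”, “by” for “by vigorous”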

[15] = AUC (0 to t) in Sprague-Dawley rat at 5 mg/kg, po administered as single dose via oral gavage by HPLC/MS/MS method; format: ADME, organism-based; conditions: in vivo
How it was run: as §3, with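 “overnight, 5” for “overnight, 4”, “Single 5” for “Single 2”, “mg/kg oral” for “mg/kg IV”, “dose by gavage needle,” for “dose via tail vein,”, “a 2.5” for “a 1”, “by” for “by vigorous”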

[16] = Terminal half life in Sprague-Dawley rat at 5 mg/kg, po administered as single dose via oral gavage by HPLC/MS/MS method; format: ADME, organism-based; conditions: in vivo, read-out: beta t1/2 (converted); how it was run: as §2
[17] = tested on: Transthyretin (Homo sapiens), P02766 [V50M]; experiment: Inhibition of TTR V30M mutant (unknown origin) assessed as inhibition of acid-mediated amyloidogenesis by measuring fibril formation at 7.2 uM preincubated with enzyme followed by amyloidogenesis stimulation by adjusting pH to 4.4 measured after 72 hrs relative to control; design: scale not given: the % may be the effect or the level left
How it was run: (§4)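 V30M-TTR (3.6 μM) preincubated with inhibitor (3.6 or 7.2 μM), then fibril formation triggered by adjusting pH to 4.4; incubated 37 °C, 72 h. Fibril formation expressed as percent of untreated V30M-TTR (100%).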

[18] = tested on: Transthyretin (Homo sapiens), P02766 [V50M]; experiment: Inhibition of TTR V30M mutant (unknown origin) assessed as inhibition of acid-mediated amyloidogenesis by measuring fibril formation at 3.6 uM preincubated with enzyme followed by amyloidogenesis stimulation by adjusting pH to 4.4 measured after 72 hrs relative to control; design: scale not given: the % may be the effect or the level left; how it was run: as §4
Transthyretin [19] = target: T1, Transthyretin; experiment: Inhibition of wild type TTR (unknown origin) assessed as inhibition of acid-mediated amyloidogenesis by measuring reduction in fibril formation at 3.6 uM preincubated with enzyme followed by amyloidogenesis stimulation by adjusting pH to 4.4 measured up to 120 hrs relative to control
How it was run: (§5)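 Time-course version of the acid-mediated fibril formation assay: inhibitor at a concentration equal to the TTR tetramer (3.6 μM), preincubated with TTR, then acidified to pH 4.4. Fibril formation followed over 120 h instead of at a fixed 72 h, relative to untreated TTR.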

Transthyretin [20] = target: Transthyretin (Homo sapiens, UniProt P02766, V50M); experiment: Inhibition of TTR V30M mutant (unknown origin) assessed as inhibition of acid-mediated amyloidogenesis by measuring fibril formation preincubated with enzyme followed by amyloidogenesis stimulation by adjusting pH to 4.4 measured after 72 hrs relative to control
[21] = tested on: Transthyretin (Homo sapiens), P02766 [V50M]; experiment: Inhibition of TTR V30M mutant (unknown origin) assessed as inhibition of acid-mediated amyloidogenesis by measuring reduction in fibril formation at 3.6 uM preincubated with enzyme followed by amyloidogenesis stimulation by adjusting pH to 4.4 measured up to 120 hrs relative to control; how it was run: as §5

Compound: CC(C)c1cc(C#Cc2ccc3ccccc3n2)ccc1O
Activity (Transthyretin [1]): 97.3%

Compound: CCc1cc(C#Cc2ccc3ccccc3n2)ccc1O
Activity (Transthyretin [1]): 99%

Compound: CCc1cc(C#Cc2ccc3ccccc3n2)cc(CC)c1O
Activity (Transthyretin [1]): 93.4%

Compound: Cc1cc(C#Cc2ccc3cc(N)ccc3n2)cc(C)c1O
clearance [2]: 25.1 mL/min/kg
Tmax [3]: 4.98 min
half-life [4]: 2.71 h
Cmax [5]: 138 ng/mL
Activity (Transthyretin [6]): 17.9%
Tmax [7]: 2.45 h
IC50 (Transthyretin [8]): 1900 nM
AUC(0-inf) [9]: 1350 ng·h/mL
bioavailability [10]: 6.89%
AUC(0-t) [11]: 1330 ng·h/mL
Cmax [12]: 3110 ng/mL
Vd [13]: 1.48 L/kg
AUC(0-inf) [14]: 232 ng·h/mL
Activity (Transthyretin [1]): 4.8%
AUC(0-t) [15]: 226 ng·h/mL
half-life [16]: 1.59 h

Compound: Cc1cc(/C=C/c2ccc3cc([N+](=O)[O-])ccc3n2)cc(C)c1O
Activity (Transthyretin [1]): 92.9%

Compound: Cc1cc(C#Cc2ccc3cc([N+](=O)[O-])ccc3n2)cc(C)c1O
Activity (Transthyretin [6]): 20.9%
IC50 (Transthyretin [8]): 2060 nM
Activity (Transthyretin [1]): 3.6%

The remaining lines, values ahead:

Activity [17]: 3.2%
Activity [18]: 17%
Activity (Transthyretin [6]): 14.8%
Activity (Transthyretin [1]): 1%
inhibition (Transthyretin [19]): Active
Compound: O=C(O)c1ccc2nc(-c3cc(Cl)cc(Cl)c3)oc2c1

Activity (Transthyretin [1]): 26.3%
Compound: Cc1cc(/C=C/c2ccc3ccccc3n2)cc(C)c1O

Activity (Transthyretin [6]): 33.2%
Activity (Transthyretin [1]): 2.3%
Compound: Cc1cc(/C=C/c2cc3ccccc3nc2Cl)cc(C)c1O

Activity (Transthyretin [1]): 73.9%
Compound: Oc1ccc(C#Cc2ccc3ccccc3n2)cc1

Activity (Transthyretin [1]): 22.1%
Compound: COc1ccc2nc(C#Cc3cc(C)c(O)c(C)c3)ccc2c1

Activity (Transthyretin [6]): 51.3%
Activity (Transthyretin [1]): 26.8%
Compound: Cc1cc(/C=C/c2ccc3cc(N)ccc3n2)cc(C)c1O

Activity (Transthyretin [6]): 32.1%
IC50 (Transthyretin [8]): 2590 nM
Activity (Transthyretin [1]): 9.6%
Compound: Cc1cc(C#Cc2ccc3cc(O)ccc3n2)cc(C)c1O

Activity (Transthyretin [6]): 25.6%
IC50 (Transthyretin [8]): 2180 nM
Activity (Transthyretin [1]): 10.2%
Compound: Cc1cc(C#Cc2ccc3ccccc3n2)cc(C)c1O

clearance [2]: 7.34 mL/min/kg
Tmax [3]: 4.98 min
IC50 (Transthyretin [20]): 1630 nM
half-life [4]: 2.75 h
Activity [17]: 5%
Activity [18]: 16.6%
Cmax [5]: 665 ng/mL
Activity (Transthyretin [6]): 17.7%
Tmax [7]: 0.598 h
IC50 (Transthyretin [8]): 1490 nM
AUC(0-inf) [9]: 4590 ng·h/mL
bioavailability [10]: 27.2%
AUC(0-t) [11]: 4510 ng·h/mL
Cmax [12]: 2380 ng/mL
Vd [13]: 1.13 L/kg
AUC(0-inf) [14]: 3120 ng·h/mL
Activity (Transthyretin [1]): 0.9%
inhibition (Transthyretin [19]): 7 to 23%
inhibition [21]: > 80%
AUC(0-t) [15]: 2840 ng·h/mL
half-life [16]: 3.36 h
Compound: Cc1cc(/C=C/c2cc3ccc(O)cc3nc2Cl)cc(C)c1O
